ChEMBL document CHEMBL1125826, “Synthesis and biological activity of 5-amino- and 5-hydroxyquinolones, and the overwhelming influence of the remote N1-substituent in determining the structure-activity relationship” (1991)
Values after ≈ are worked out from the molar mass of the structure shown.

Experiments:
Assay type in all cases: functional
[1] = tested on: Pseudomonas aeruginosa; assay: Antibacterial activity was determined against gram negative organism, Pseudomonas aeruginosa UI-18; details: Pseudomonas aeruginosa; read-out: MIC
Procedure, shortened: (§1)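 MIC (µg/mL) by standard microtitration against a panel of 10 Gram-positive and Gram-negative organisms; values averaged from multiple experiments.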

[2] = tested on: Escherichia coli; assay: Antibacterial activity was determined against gram negative organism, Escherichia coli vogel; details: Escherichia coli; read-out: MIC; procedure, shortened: as §1
[3] = tested on: Streptococcus pyogenes; assay: Antibacterial activity was determined against gram positive organism, Streptococcus pyogenes C203; details: Streptococcus pyogenes; read-out: MIC; procedure, shortened: as §1
[4] = tested on: Staphylococcus aureus; assay: (§2) Antibacterial activity was determined against gram positive organism, Staphylococcus aureus UC76; procedure, shortened: as §1
[5] = (§3) MIC ratio measured as the mean MICs of gram-negative bacteria
Procedure, shortened: (§4)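 Geometric mean of the microtitration MICs (µg/mL) over the Gram-negative organisms, and separately over the Gram-positive organisms, of the 10-strain panel; individual MICs averaged from multiple experiments.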

[6] = tested on: Streptococcus pyogenes; assay: The in vivo potency was determined in female charles river CD-1 mice infected with Streptococcus pyogenes after peroral administration; details: Streptococcus pyogenes, po; read-out: PD50
Procedure, shortened: (§5)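 Acute lethal systemic infection in female CD-1 mice, 16 mice per route; single dose given orally by gavage at the time of challenge; median protective dose (PD50, mg/kg) determined.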

[7] = tested on: Escherichia coli; assay: The in vivo potency was determined in female charles river CD-1 mice infected with Escherichia coli after sc administration; details: Escherichia coli, sc; read-out: PD50
Procedure, shortened: (§6)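 Acute lethal systemic infection in female CD-1 mice, 16 mice per route; single subcutaneous dose given at the time of challenge; median protective dose (PD50, mg/kg) determined.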

[8] = tested on: Staphylococcus aureus; assay: (§7) Antibacterial activity was determined against gram positive organism, Staphylococcus aureus H228; details: Staphylococcus aureus; read-out: MIC; procedure, shortened: as §1
[9] = tested on: Enterobacter cloacae; assay: Antibacterial activity was determined against gram negative organism, Enterobacter cloacae MA2646; details: Enterobacter cloacae; read-out: MIC
[10] = tested on: Bacteria; assay: Antibacterial activity was determined against gram negative organism, Providencia rettgeri. M1771; details: Bacteria; read-out: MIC; procedure, shortened: as §1
[11] = (§8) MIC ratio measured as the mean MICs of gram-positive bacteria; procedure, shortened: as §4
[12] = tested on: Streptococcus pyogenes; assay: The in vivo potency was determined in female charles river CD-1 mice infected with Streptococcus pyogenes after sc administration; details: Streptococcus pyogenes, sc; read-out: PD50; procedure, shortened: as §6
[13] = tested on: Escherichia coli; assay: The in vivo potency was determined in female charles river CD-1 mice infected with Escherichia coli after peroral administration; details: Escherichia coli, po; read-out: PD50; procedure, shortened: as §5
[14] = tested on: Streptococcus pneumoniae; assay: (§9) Antibacterial activity was determined against gram positive organism, Streptococcus pneumoniae SV-1; details: Streptococcus pneumoniae; read-out: MIC; procedure, shortened: as §1
[15] = tested on: Klebsiella pneumoniae; assay: Antibacterial activity was determined against gram negative organism, Klebsiella pneumoniae MGH-2; details: Klebsiella pneumoniae; read-out: MIC; procedure, shortened: as §1
[16] = tested on: Enterococcus faecalis; assay: Antibacterial activity was determined against gram positive organism, Streptococcus faecalis MGH-2; details: Enterococcus faecalis; read-out: MIC; procedure, shortened: as §1
[17] = molecular target: T1, DNA gyrase (Escherichia coli) (UniProt P0AES6+P0AES4); assay: Minimum inhibitory concentration against Escherichia coli DNA-gyrase in supercoiling assay
[18] = tested on: Bacteria; assay: as §8; procedure, shortened: as §4
[19] = tested on: Bacteria; assay: as §3; procedure, shortened: as §4
[20] = tested on: Streptococcus pneumoniae; assay: The in vivo potency was determined in female charles river CD-1 mice infected with Streptococcus pneumoniae after sc administration; details: Streptococcus pneumoniae, sc; read-out: PD50; procedure, shortened: as §6
[21] = tested on: Streptococcus pneumoniae; assay: The in vivo potency was determined in female charles river CD-1 mice infected with Streptococcus pneumoniae after peroral administration; details: Streptococcus pneumoniae, po; read-out: PD50; procedure, shortened: as §5
[22] = tested on: Staphylococcus aureus; assay: as §7
Procedure, shortened: (§10)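 Broth microtitration MIC against a panel of 10 Gram-positive and Gram-negative organisms; MIC in µg/mL, averaged over multiple experiments.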

[23] = tested on: Streptococcus pneumoniae; assay: as §9; procedure, shortened: as §10
[24] = tested on: Staphylococcus aureus; assay: as §2; procedure, shortened: as §10; remark: listed apart in the source
[25] = tested on: Bacteria; assay: MIC ratio measured as the mean MICs of gram-negative; procedure, shortened: as §4
[26] = tested on: Bacteria; assay: MIC ratio measured as the mean MICs of gram-positive values; procedure, shortened: as §4
[27] = molecular target: T1, DNA gyrase (Escherichia coli); assay: Minimum inhibitory concentration against Escherichia coli DNA-gyrase supercoiling assay
[28] = Staphylococcus aureus, read-out: MIC

| Compound | MIC [1] [µg/mL] | MIC [2] [µg/mL] | MIC [3] [µg/mL] | MIC [4, 28] [µg/mL] | Ratio [5] | ED50 [6] [mg/kg] | ED50 [7] [mg/kg] | MIC [8] [µg/mL] | MIC [9] [µg/mL] | MIC [10] [µg/mL] | ED50 [12] [mg/kg] | ED50 [13] [mg/kg] | MIC [14] [µg/mL] | MIC [15] [µg/mL] | MIC [16] [µg/mL] | MIC [17] [µg/mL] | Geometric mean MIC over Gram-positive bacteria (µg/mL) [18] | Geometric mean MIC over Gram-negative bacteria (µg/mL) [19] | ED50 [20] [mg/kg] | ED50 [21] [mg/kg] | also measured |
| --- | --- | --- | --- | --- | --- | --- | --- | --- | --- | --- | --- | --- | --- | --- | --- | --- | --- | --- | --- | --- | --- |
| CC1CN(c2c(F)c(N)c3c(=O)c(C(=O)O)cn(C4CC4)c3c2Cl)CC(C)N1 (centres undefined) | 1.6 (≈ 3.91 µM) | 0.05 (≈ 0.122 µM) | 0.2 (≈ 0.489 µM) | 0.025 (≈ 0.0611 µM) | 0.23 | 10 | 1 | 0.1 (≈ 0.245 µM) | 0.1 (≈ 0.245 µM) | 0.4 (≈ 0.978 µM) | 8 | 2 | 0.1 (≈ 0.245 µM) | 0.2 (≈ 0.489 µM) | 0.4 (≈ 0.978 µM) | – | – | – | – | – | Ratio [11]: 0.11 |
| Nc1c(F)c(N2CCC(N)C2)c(F)c2c1c(=O)c(C(=O)O)cn2C1CC1 (centres undefined) | 0.1 (≈ 0.274 µM) | 0.006 (≈ 0.0165 µM) | 0.025 (≈ 0.0686 µM) | 0.013 (≈ 0.0357 µM) | – | 20 | 1 | 0.05 (≈ 0.137 µM) | 0.006 (≈ 0.0165 µM) | 0.025 (≈ 0.0686 µM) | 9 | 2 | 0.025 (≈ 0.0686 µM) | 0.013 (≈ 0.0357 µM) | 0.05 (≈ 0.137 µM) | 0.5 (≈ 1.37 µM) | 0.029 | 0.016 | 8 | 28 | – |
| CC1CN(c2c(F)c(N)c3c(=O)c(C(=O)O)cn(C4CC4)c3c2F)CCN1 (centres undefined) | 0.4 (≈ 1.06 µM) | 0.013 (≈ 0.0344 µM) | 0.2 (≈ 0.529 µM) | 0.025 (≈ 0.0661 µM) | – | 20 | 0.2 | 0.05 (≈ 0.132 µM) | 0.013 (≈ 0.0344 µM) | 0.05 (≈ 0.132 µM) | 18 | 0.5 | 0.05 (≈ 0.132 µM) | 0.025 (≈ 0.0661 µM) | 0.1 (≈ 0.264 µM) | 1 (≈ 2.64 µM) | 0.066 | 0.038 | 15 | 20 | – |
| Nc1c(F)c(N2CCC(N)C2)c(Cl)c2c1c(=O)c(C(=O)O)cn2C1CC1 (centres undefined) | 0.8 (≈ 2.1 µM) | 0.025 (≈ 0.0657 µM) | 0.1 (≈ 0.263 µM) | – | 0.076 | – | 1 | 0.1 (≈ 0.263 µM) | 0.025 (≈ 0.0657 µM) | 0.1 (≈ 0.263 µM) | – | 6 | 0.1 (≈ 0.263 µM) | 0.05 (≈ 0.131 µM) | 0.1 (≈ 0.263 µM) | – | – | – | – | – | MIC [4]: 0.025 µg/mL (≈ 0.0657 µM); Ratio [11]: 0.076 |
| CCn1cc(C(=O)O)c(=O)c2cc(F)c(N3CCNCC3)cc21 [NORFLOXACIN] | 0.2 (≈ 0.626 µM) | 0.025 (≈ 0.0783 µM) | 0.8 (≈ 2.51 µM) | – | 0.057 | – | – | – | 0.1 (≈ 0.313 µM) | 0.025 (≈ 0.0783 µM) | – | – | – | 0.05 (≈ 0.157 µM) | 1.6 (≈ 5.01 µM) | – | – | – | – | – | MIC [22]: 0.8 µg/mL (≈ 2.51 µM); MIC [23]: 1.6 µg/mL (≈ 5.01 µM); Ratio [11]: 0.61; MIC [24]: 0.05 µg/mL (≈ 0.157 µM) |
| CC1CN(c2c(F)c(N)c3c(=O)c(C(=O)O)cn(C4CC4)c3c2Cl)CCN1 (centres undefined) | 0.8 (≈ 2.03 µM) | 0.025 (≈ 0.0633 µM) | 0.1 (≈ 0.253 µM) | 0.025 (≈ 0.0633 µM) | – | 6 | 0.3 | 0.05 (≈ 0.127 µM) | 0.05 (≈ 0.127 µM) | 0.2 (≈ 0.507 µM) | 4 | 0.7 | 0.05 (≈ 0.127 µM) | 0.1 (≈ 0.253 µM) | 0.1 (≈ 0.253 µM) | 3.8 (≈ 9.62 µM) | 0.057 | 0.11 | 9 | 12 | – |
| NC1CCN(c2c(F)c(O)c3c(=O)c(C(=O)O)cn(C4CC4)c3c2F)C1 (centres undefined) | 0.2 (≈ 0.547 µM) | 0.013 (≈ 0.0356 µM) | 0.05 (≈ 0.137 µM) | 0.025 (≈ 0.0684 µM) | – | 90 | 0.5 | 0.1 (≈ 0.274 µM) | 0.013 (≈ 0.0356 µM) | 0.05 (≈ 0.137 µM) | 11 | 2 | 0.05 (≈ 0.137 µM) | 0.025 (≈ 0.0684 µM) | 0.1 (≈ 0.274 µM) | 0.5 (≈ 1.37 µM) | – | – | 18 | 107 | Ratio [25]: 0.034; Ratio [26]: 0.057 |
| Nc1c(F)c(N2CCNCC2)c(F)c2c1c(=O)c(C(=O)O)cn2C1CC1 | 0.025 (≈ 0.0686 µM) | 0.013 (≈ 0.0357 µM) | 0.1 (≈ 0.274 µM) | 0.013 (≈ 0.0357 µM) | – | 31 | 0.2 | 0.05 (≈ 0.137 µM) | 0.013 (≈ 0.0357 µM) | 0.05 (≈ 0.137 µM) | 23 | 0.8 | 0.05 (≈ 0.137 µM) | 0.025 (≈ 0.0686 µM) | 0.05 (≈ 0.137 µM) | 0.5 (≈ 1.37 µM) | 0.044 | 0.022 | 27 | 68 | – |
| CC1CN(c2cc3c(c(N)c2F)c(=O)c(C(=O)O)cn3-c2ccc(F)cc2F)CCN1 (centres undefined) | 1.6 (≈ 3.7 µM) | 0.1 (≈ 0.231 µM) | 0.4 (≈ 0.925 µM) | – | 0.3 | – | – | – | 0.2 (≈ 0.463 µM) | 0.4 (≈ 0.925 µM) | – | – | – | 0.2 (≈ 0.463 µM) | 0.4 (≈ 0.925 µM) | – | – | – | – | – | MIC [22]: 0.2 µg/mL (≈ 0.463 µM); MIC [23]: 0.2 µg/mL (≈ 0.463 µM); MIC [27]: 2.5 µg/mL (≈ 5.78 µM); Ratio [11]: 0.2; MIC [24]: 0.05 µg/mL (≈ 0.116 µM) |
| O=C(O)c1cn(C2CC2)c2c(F)c(N3CCNCC3)c(F)cc2c1=O | 0.2 (≈ 0.573 µM) | 0.05 (≈ 0.143 µM) | 0.8 (≈ 2.29 µM) | 0.1 (≈ 0.286 µM) | – | 59 | 0.3 | 0.4 (≈ 1.15 µM) | 0.05 (≈ 0.143 µM) | 0.1 (≈ 0.286 µM) | 29 | 0.5 | 0.8 (≈ 2.29 µM) | 0.05 (≈ 0.143 µM) | 0.4 (≈ 1.15 µM) | 0.5 (≈ 1.43 µM) | 0.4 | 0.076 | 9 | 33 | – |
